mIAP act: increases mouse intestinal alkaline phosphatase activity | muIAP, CDP-Star luminescence, 30 min; active compounds read high; 1 = vehicle-only enzyme signal, 0 = enzyme-free wells | activation factor at 10 µM | 330,000 compounds, 0.24% hits | AID 2805;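 active = activation factor of at least 2 at 20 µM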
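also added = chemiluminescent substrate CDP-Star | test system = mouse IAP enzyme | signal = chemiluminescence readout | compound = DMSO-dissolved test compounds | incubation = 30 min at room temperature | benchmarks = DMSO wells, no-enzyme wells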
mIAP block: mouse IAP inhibition; inhibition, % at 10 µM; purified mouse IAP, CDP-Star luminescence, 30 min; 330,000 compounds, 0.2% hits; AID 2806;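 active = inhibition of at least 40% at 10 µM in the primary screen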;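 note: plate controls were DMSO with enzyme for no effect and no enzyme wells for full effect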
hIAP inh: blocks human intestinal alkaline phosphatase | inhibition, % at 10 µM | purified IAP, CDP-Star luminescence, 30 min | P09923 | AID 2544 | 330,000 compounds, 0.12% hits;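 active = inhibition reaching a set limit with compound at 10 µM in the primary screen, cut at about 35% in these data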;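 note: plate controls were DMSO wells with enzyme for no effect and no-enzyme buffer wells for full effect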
Target sequence (P09923 whole entry, looked up): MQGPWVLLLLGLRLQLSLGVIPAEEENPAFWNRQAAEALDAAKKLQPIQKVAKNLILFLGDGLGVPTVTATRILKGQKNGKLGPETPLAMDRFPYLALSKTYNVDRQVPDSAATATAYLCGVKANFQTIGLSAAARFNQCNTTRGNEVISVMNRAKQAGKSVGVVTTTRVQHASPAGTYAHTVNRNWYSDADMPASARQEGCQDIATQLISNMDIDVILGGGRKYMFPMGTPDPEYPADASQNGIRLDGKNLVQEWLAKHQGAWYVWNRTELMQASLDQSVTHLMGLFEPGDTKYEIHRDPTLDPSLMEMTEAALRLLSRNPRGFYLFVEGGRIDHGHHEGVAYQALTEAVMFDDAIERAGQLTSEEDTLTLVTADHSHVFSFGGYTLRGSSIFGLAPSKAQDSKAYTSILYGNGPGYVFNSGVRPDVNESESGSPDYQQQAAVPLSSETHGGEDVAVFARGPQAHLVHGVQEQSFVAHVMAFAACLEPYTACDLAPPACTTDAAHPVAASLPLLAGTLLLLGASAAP
hIAP act: human IAP activation; activation factor at 10 µM; purified human IAP, CDP-Star luminescence, 30 min; active compounds read high; 1 = vehicle-only enzyme, 0 = enzyme-free background; P09923; 330,000 compounds, 0.16% hits; AID 2524;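 active = activation factor of the enzyme at least 2-fold when tested at 20 µM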
bIAP inhibitor: intestinal alkaline phosphatase (bovine) inhibition. purified bovine IAP, CDP-star luminescence, 30 min. inhibition, % at 20 µM. 190,000 tested, under 10 active. AID 1019;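 active = over 50% inhibition of intestinal alkaline phosphatase at 20 µM in the single-dose screen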
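test system = bovine IAP enzyme | medium = DEA buffer 100 mM, pH 9.8, with MgCl2 1.0 mM, ZnCl2 0.02 mM | detection = luminescence | dosing = single compound dose of 20 µM, 2% DMSO final | incubation = 30 min reaction at room temperature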
bIAP act: increases bovine intestinal alkaline phosphatase activity | purified bovine IAP, CDP-star luminescence, 30 min; active compounds read high; fold of DMSO-control signal, blank-subtracted | activation factor at 20 µM | 200,000 compounds, 0.17% hits;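 active = activation factor of 2 or more at 20 µM, a signal rise over negative controls twice the positive control's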
* hit, by the source's call; i = inactive; / = not tested or not shown. Compounds with a hit are over-represented: about 0.79% of the library has one in this group of screens.

SMILES | mIAP act | mIAP block | hIAP inh | hIAP act | bIAP inhibitor | bIAP act
O=[N+]([O-])c1c(NCCCO)cc(SCc2ccco2)c2nonc12 | 0.455 | 54.5* | -8.4 | 1.08 | 5.1 | 0.9
CCN(CC)C(=O)[C@H]1C[C@H](CC(=O)NCc2ccco2)C(=O)N2CCc3c([nH]c4cc(CCC(=O)N(C)C)ccc34)[C@]12C | 0.936 | 6.4 | / | / | / | /
FC(F)(F)Sc1ccc(NC(=S)NCc2ccccc2)cc1 | 2.32* | -132.2 | 0.1 | 0.999 | / | /
CCOC(=O)c1cnc(SCC(=O)c2ccc(C)cc2)nc1N | 0.975 | 2.5 | 12.8 | 0.872 | 7.3 | 0.9
Cc1cc(C)c(C(=O)Nc2ccc(Br)c(C(F)(F)F)c2)c(C)c1 | 2.14* | -114.2 | -7.0 | 1.07 | -9.0 | 1.1
N#Cc1ccccc1S(=O)(=O)N1CCN(CC(O)COc2ccccc2F)CC1 (configuration not stated) | 1.03 | -2.9 | 3.3 | 0.967 | / | /
CC1(C)Oc2ccc3ccc(=O)oc3c2/C(=C/Nc2ccccc2)C1=O | 0.594 | 40.6* | 3.8 | 0.962 | 16.0 | 0.8
Cc1ccc(CN2CCC(c3nc4ccc(Cl)cc4[nH]3)CC2)cc1 | 1.6 | -59.9 | -6.6 | 1.07 | -37.9 | 1.4
O=C(Nc1ccc(Oc2ccc(NC(=O)Nc3ccccc3Cl)cc2)cc1)Nc1ccccc1Cl | 2.02* | -102.1 | -0.7 | 1.01 | / | /
CCCCCCc1ccc(N2C[C@H](CCCCC)[C@@H](CC(=O)NCc3ccccc3)C2=O)cc1 | 2.34* | -134.2 | 9.3 | 0.907 | / | /
COc1ccc(NC(=O)CN(c2cc(C)cc(C)c2)S(=O)(=O)c2c(C)noc2C)cc1OC | 2.1* | -110.4 | -14.8 | 1.15 | 4.3 | 1
Cc1cc(C(=O)CN2C(=O)C(=O)N(C3CCCC3)C2=O)c(C)n1CCc1ccc(F)cc1 | 0.976 | 2.4 | -11.5 | 1.11 | / | /
FC(F)Sc1ccc(NC(=S)NC2CCCC2)cc1 | 2.56* | -155.8 | -16.7 | 1.17 | 16.0 | 0.8
CC1(C)CCN2CCC(C)(C)c3c(O)ccc1c32 | 0.971 | 2.9 | 23.5 | 0.765 | / | /
Cc1cccc(NC(=S)NNC(=O)Cc2ccccc2)c1 | 0.794 | 20.6 | -3.6 | 1.04 | 3.5 | 1
CC(C)c1ccc(NC(=S)NC2CCCCCC2)cc1 | 3.23* | -223.5 | -25.6 | 1.26 | 1.3 | 1
CC(=O)N(C)c1ccc(NC(=O)C(Sc2ccccc2)c2ccccc2)cc1 (configuration not stated) | 1.45 | -45.3 | -19.9 | 1.2 | -119.4 | 2.2*
Cc1ccc(NC(=O)CCNS(=O)(=O)c2ccc3[nH]c(=O)oc3c2)c(C)c1 | 0.698 | 30.2 | -5.1 | 1.05 | / | /
N/C(=N\OC(=O)c1ccc2ccccc2c1)c1ccccc1Cl | 0.965 | 3.5 | -6.6 | 1.07 | / | /
CC(C)c1ccc(NC(=S)NCc2ccc3c(c2)OCO3)cc1 | 2.52* | -152.0 | -7.7 | 1.08 | 6.7 | 0.9
Cc1ccc(C)n1-c1ccc(C(=O)NN)s1 | 1.13 | -12.7 | -20.7 | 1.21 | -110.1 | 2.1*
Cn1cc(S(=O)(=O)Nc2cccc(F)c2)c(=O)n(C)c1=O | 1.17 | -17.4 | 3.4 | 0.966 | 5.8 | 0.9
O=C1CN(C(=O)COC(=O)c2ccccc2Br)c2ccccc2N1 | 0.994 | 0.6 | 2.7 | 0.973 | / | /
C[C@H](CO)N1C[C@H](C)[C@@H](CN(C)C(=O)Nc2ccc(C(F)(F)F)cc2)Oc2ccc(NC(=O)NC3CCCCC3)cc2C1=O | 3.12* | -211.5 | -23.8 | 1.24 | / | /
O=C(Nc1ccccc1)n1ccc(-c2ccc(-n3ccnc3)cc2)n1 | 1.08 | -7.6 | -6.3 | 1.06 | -10.1 | 1.1
SMILES | mIAP act | mIAP block | hIAP inh | hIAP act | bIAP inhibitor | bIAP act
CCOC(=O)CN1NC2(CCCCC2)NC1=S | 0.493 | 50.7* | -12.3 | 1.12 | 22.9 | 0.8
O=C(Nc1ccccc1)Nc1cccc(Cl)c1Cl | 2.92* | -191.6 | -3.0 | 1.03 | 13.2 | 0.9
Cc1ccc(NC(=O)C2C3C=CC4(O3)C2C(=O)N(CCCN2CCCCC2)C4C(=O)NC2CCCCC2)cc1C (configuration not stated) | 1.06 | -6.2 | -35.9 | 1.36 | / | /
Cc1ccc(C(=O)OCC(=O)NCc2cccc(Cl)c2)cc1S(=O)(=O)N1CCCCC1 | 0.908 | 9.2 | 5.6 | 0.944 | / | /
O=C(N/N=C/c1ccc(F)cc1)c1cc(-c2ccccn2)nc2ccccc12 | 0.866 | 13.4 | 4.4 | 0.956 | / | /
COc1ccc(CCNC(=O)CCNC(=O)N2CC(=O)Nc3ccccc32)cc1OC | 0.976 | 2.4 | 22.1 | 0.779 | / | /
CCCCCCC(C)NC(=S)Nc1cc(S(=O)(=O)N(C)C)ccc1C (configuration not stated) | 4.81* | -381.3 | -14.1 | 1.14 | -21.4 | 1.2
CCCN(CCC)CCCNC(=O)C1CCC(CNS(=O)(=O)c2cccc3nsnc23)CC1 (configuration not stated) | 0.962 | 3.8 | -17.5 | 1.18 | / | /
COc1ccc(N(CC(=O)NCc2cccs2)S(=O)(=O)c2cccc(C)c2)cc1 | 0.965 | 3.5 | 5.6 | 0.944 | / | /
Cc1cc(OCCCCn2ccnc2)cc(C)c1Cl | 0.961 | 3.9 | -15.0 | 1.15 | i | 16.1*
COc1cc(/C=C/C(=O)O)ccc1O | 0.983 | 1.7 | 3.0 | 0.97 | / | /
CC(NC(=O)NC1CCCCC1)C(c1cccs1)N1CCN(Cc2ccccc2)CC1 (configuration not stated) | 1.63 | -63.3 | 11.0 | 0.89 | -240.4 | 3.4*
FC(F)(F)c1ccc(NC(=S)NC2CCCCC2)cc1 | 2.67* | -167.4 | -4.9 | 1.05 | 2.5 | 1
Cc1cc(C)cc(NC(=S)NCCN(C2CCCCC2)C2CCCC2)c1 | 2.06* | -106.5 | -28.7 | 1.29 | / | 0.4
CC(Cc1cccs1)NC(=O)Nc1ccc(Cl)cc1 (configuration not stated) | 2.3* | -129.9 | -11.9 | 1.12 | 16.0 | 0.8

Bioassay records as filed in PubChem BioAssay.
